Published values of several laboratories.
Protocols differ between the studies behind these lines.
Target: Homeodomain-interacting protein kinase 1 (HIPK1, Homo sapiens, UniProt Q86Z02)
Observed: enzyme activity
Mode: inhibitor

SMILES | method | tested at | remaining activity [%]
O=C(O)c1ccc2c(c1)nc(Nc1ccccc1Cl)c1ncncc12 | radiometric | 1 µM | 13
COc1cc(Nc2cnc(C#N)c(O[C@H](C)CN(C)C)n2)ncc1-c1cnn(C)c1 | radiometric | 10 µM | 107
N#Cc1cccc(Nc2nc3cc(C(=O)O)ccc3c3cnccc23)c1 | radiometric | 1 µM | 5
O=C(Nc1cnn(-c2csc(C(=O)NC3COC3)c2)c1)Nc1c(F)cccc1Cl | – | 5 µM | 91.7
Cc1cnc(NC2CCOCC2)nc1-n1cnc(C(=O)NC(CN)c2cc(F)cc(Cl)c2)c1 (stereo not shown) | radiometric | 1 µM | 87
Cn1c(=O)n(-c2ccc(C(C)(C)C#N)cc2)c2c3cc(-c4cnc5ccccc5c4)ccc3ncc21 | – | 10 µM | 89
CC(C)(O)[C@H]1CC[C@H](Nc2ccc3ncc(-c4cccc(C(F)(F)F)c4)n3n2)CC1 | – | 1 µM | 83.9
CC(C)(C)c1nc2c(s1)c1nc(N)ncc1c1ccc(NS(=O)(=O)c3c(F)cccc3F)c(F)c12 | radiometric | 1 µM | 81
O=C(O)c1ccc2c(c1)nc(NCc1ccccc1)c1ncncc12 | radiometric | 1 µM | 70
CCN(CC)c1ccc(C2=NNC(=O)CC2C)cc1[N+](=O)[O-] (stereo not shown) | – | 10 µM | 132
O=C(O)c1ccc2c(c1)nc(Nc1ccc(Cl)cc1)c1ncncc12 | radiometric | 1 µM | 4
Cc1ccc(C(=O)Nc2ccc(CN3CCN(C)CC3)c(C(F)(F)F)c2)cc1C#Cc1cnc2cccnn12 | – | 23.5 nM | 86
CC(C)(C)c1nc(-c2cccc(NS(=O)(=O)c3c(F)cccc3F)c2F)c(-c2ccnc(N)n2)s1 | radiometric | 1 µM | 87
Oc1cccc(-c2nc(N3CCOCC3)c3oc4ncccc4c3n2)c1 | – | 10 µM | 63
COc1cc(Cl)c(C(=O)N[C@@H](CN[C@H]2CC[C@@H](N)CC2)Cc2ccc(C#N)cc2)cc1-c1ccc(CN[C@H](C)c2ccc(C)cc2)o1 | – | 1 µM | 101
O=C(O)c1ccc2c(c1)nc(NCCc1cccc(F)c1)c1ncncc12 | radiometric | 1 µM | 15
O=C(Nc1cnn(-c2csc(C(=O)NC3COC3)c2)c1)Nc1ccccc1Cl | – | 5 µM | 96.3
CCCOc1ccc(OC)c(F)c1C(=O)c1ccc(C(=O)N[C@@H]2CNC[C@H]2NC(=O)c2ccc3[nH]ncc3c2)cc1 | – | 10 µM | 97
O=C(O)c1ccc2c(c1)nc(Nc1cccc(F)c1)c1ccncc12 | radiometric | 1 µM | 6
